From ChEMBL document CHEMBL2202986, “Guaianolide sesquiterpene lactones, a source to discover agents that selectively inhibit acute myelogenous leukemia stem and progenitor cells” (J Med Chem, 2012)
Activity calls are given as the source filed them.

How the values were obtained:
[1] = Cytotoxicity against human leukemia cells assessed as cell viability at 10 uM after 18 hrs by annexin-V labeling-based flow cytometry
HL-60 = experiment: Cytotoxicity against human HL60 cells after 18 hrs by annexin-V labeling-based flow cytometry; format: functional, cell-based; details: HL-60, 18 h
[2] = Cytotoxicity against human leukemia stem/progenitor cells assessed as viable CD34+ cells at 5 uM after 18 hrs by annexin-V labeling-based flow cytometry; format: functional, CD34+ cell
Procedure, shortened: (§1)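 Primary leukemia cells from AML patient blood were treated for 18 h in serum-free IMDM, then stained with CD34-APC and CD38-PECy7 for 30 min. After washing in cold PBS, cells were labelled with Annexin-V–FITC/PI for 15 min at room temperature and read by flow cytometry. Viability of total and CD34⁺ cells was normalized to untreated controls (mean, SD).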

[3] = Cytotoxicity against human HL60/A cells after 18 hrs by annexin-V labeling-based flow cytometry; format: functional, cell-based
[4] = Cytotoxicity against human leukemia stem/progenitor cells assessed as viable CD34+ cells at 10 uM after 18 hrs by annexin-V labeling-based flow cytometry; format: functional, CD34+ cell
[5] = Cytotoxicity against human leukemia stem/progenitor cells assessed as cell viability at 5 uM after 18 hrs by annexin-V labeling-based flow cytometry; format: functional; details: in the assay text read “leukemia cells” for “leukemia stem/progenitor cells”, read-out: Activity
Procedure, shortened: as §1

[6] = Cytotoxicity against human leukemia stem/progenitor cells assessed as viable CD34+ cells at 10 uM after 18 hrs by annexin-V labeling-based flow cytometry relative to control; format: functional, CD34+ cell
[7] = Cytotoxicity against human leukemia stem/progenitor cells assessed as viable CD34+CD38- cells at 10 uM after 18 hrs by annexin-V labeling-based flow cytometry relative to control; format: functional
[8] = Drug degradation at pH 7.4 assessed as release of PTL after 3 hrs; format: physicochemical; details: buffer, pH 7.4, 3 h
[9] = Mean retention time (0 to t) in mouse at 100 mg/kg, iv; format: ADME, organism-based; set-up: dose 100 mg/kg, route intravenous; details: in vivo
Procedure, shortened: (§2)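 Male Kunming mice (20 2 g), fasted 12 h before dosing with water available, given DMAMCL as an aqueous solution iv (n = 5). Blood was drawn from the orbital veins at set times. DMAMCL and MCL in plasma were measured, and parameters were derived by a noncompartmental model.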

[10] = Induction of apoptosis in CD34+ leukemia stem/progenitor cells assessed as late apoptotic cells at 10 uM using annexin V/propidium iodide by flow cytometry; format: functional, Homo sapiens
Procedure, shortened: (§3)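 Primary AML patient cells were exposed to 10 μM compound for 18 h in IMDM, then stained with CD34-APC/CD38-PECy7. Annexin-V–FITC/PI was added and incubated for 15 min at room temperature before flow cytometry. Quadrants were defined as Q1 necrotic, Q2 late apoptotic, Q3 early apoptotic and Q4 viable.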

[11] = Reduction in colony forming units of leukemia stem/progenitor cells at 5 uM after 15 to 20 days; format: functional, Homo sapiens
Procedure, shortened: (§4)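 Mononuclear cells from AML patient […] were exposed to drug for 18 h in serum-free IMDM, then plated in triplicate in M3434 methylcellulose. Total colonies (CFC-Mix, CFC-GM, CFC-G, CFC-M, BFU-E) were scored by morphology after 15−20 days.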

[12] = AUC (0 to t) in mouse at 150 mg/kg, po; format: ADME, organism-based; set-up: dose 150 mg/kg, route oral; details: plasma
Procedure, shortened: (§5)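 Male Kunming mice (20 2 g), fasted 12 h before dosing with water available, given DMAMCL as an aqueous solution po (n = 5). Blood was drawn from the orbital veins at set times. Plasma DMAMCL and MCL were followed, and parameters came from noncompartmental analysis.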

[13] = Half life in mouse at 100 mg/kg, iv; format: ADME, organism-based; set-up: dose 100 mg/kg, route intravenous; details: in vivo
Procedure, shortened: as §2

[14] = Induction of apoptosis in CD34+ leukemia stem/progenitor cells assessed as necrotic cells at 10 uM using annexin V/propidium iodide by flow cytometry; format: functional, Homo sapiens
Procedure, shortened: as §3

[15] = Volume of distribution in mouse at 100 mg/kg, iv; format: ADME, organism-based; set-up: dose 100 mg/kg, route intravenous; details: in vivo
Procedure, shortened: (§6)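 Male Kunming mice (20 2 g) were fasted 12 h with water available. An aqueous solution was dosed po (150 mg/kg) or iv (100 mg/kg), n = 5 per route. Blood was drawn from the orbital veins at set times to measure DMAMCL and released MCL. Parameters come from a noncompartmental model and are given as mean with SD.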

[16] = AUC (0 to t) in mouse at 100 mg/kg, iv; format: ADME, organism-based; set-up: dose 100 mg/kg, route intravenous; details: plasma
Procedure, shortened: as §2

Mus musculus = experiment: Volume of distribution in mouse at 150 mg/kg, po; format: ADME, organism-based; set-up: dose 150 mg/kg, route oral; details: in vivo
Procedure, shortened: as §6

[17] = Total clearance in mouse at 100 mg/kg, iv; format: ADME, organism-based; set-up: dose 100 mg/kg, route intravenous; details: in vivo
Procedure, shortened: as §2

[18] = Total clearance in mouse at 150 mg/kg, po; format: ADME, organism-based; set-up: dose 150 mg/kg, route oral; details: in vivo
Procedure, shortened: as §5

[19] = AUC (0 to infinity) in mouse at 100 mg/kg, iv; format: ADME, organism-based; set-up: time infinity, dose 100 mg/kg, route intravenous; details: plasma
Procedure, shortened: as §2

Homo sapiens = experiment: Antitumor activity against human leukemia stem/progenitor cells xenografted in NOD/SCID mouse assessed as reduction of CD45+CD33+ cells in spleen compound pretreated for 18 hrs before grafting process measured after 8 weeks; format: functional, tissue-based
Procedure, shortened: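 Fresh primary AML patient cells were exposed for 18 h to saline or compound. Equal numbers of surviving cells were then injected iv into NOD/SCID mice. After 8 weeks the mice were sacrificed, and the spleen CD33⁺CD45⁺ human cells were quantified by flow cytometry, with each animal analysed individually.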

[20] = Mean retention time (0 to t) in mouse at 150 mg/kg, po; format: ADME, organism-based; set-up: dose 150 mg/kg, route oral; details: in vivo
Procedure, shortened: as §5

[21] = Mean retention time (0 to infinity) in mouse at 100 mg/kg, iv; format: ADME, organism-based; set-up: dose 100 mg/kg, route intravenous; details: in vivo
Procedure, shortened: as §2

[22] = Reduction in colony forming units of leukemia stem/progenitor cells at 10 uM after 15 to 20 days; format: functional, Homo sapiens
Procedure, shortened: as §4

[23] = Tmax in mouse at 150 mg/kg, po; format: ADME, organism-based; set-up: dose 150 mg/kg, route oral; details: in vivo
Procedure, shortened: as §5

[24] = Induction of apoptosis in CD34+ leukemia stem/progenitor cells assessed as early apoptotic cells at 10 uM using annexin V/propidium iodide by flow cytometry; format: functional, Homo sapiens
Procedure, shortened: as §3

[25] = Half life in mouse at 150 mg/kg, po; format: ADME, organism-based; set-up: dose 150 mg/kg, route oral; details: in vivo
Procedure, shortened: as §5

[26] = Induction of apoptosis in CD34+ leukemia stem/progenitor cells assessed as viable cells at 10 uM using annexin V/propidium iodide by flow cytometry; format: functional; details: Homo sapiens; read-out: Activity
Procedure, shortened: as §3

[27] = AUC (0 to infinity) in mouse at 150 mg/kg, po; format: ADME, organism-based; set-up: dose 150 mg/kg, route oral, time infinity; details: plasma
Procedure, shortened: as §5

[28] = Mean retention time (0 to infinity) in mouse at 150 mg/kg, po; format: ADME, organism-based; set-up: dose 150 mg/kg, route oral; details: in vivo
Procedure, shortened: as §5

[29] = Cmax in mouse at 150 mg/kg, po; format: ADME, organism-based; set-up: dose 150 mg/kg, route oral; details: in vivo
Procedure, shortened: as §5

[30] = Cytotoxicity against human CD34+ hematopioetic stem cells at 5 uM by immunostaining method; format: cell-based
Procedure, shortened: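 Mononuclear cells were Ficoll-isolated from umbilical cord blood of a normal donor, cryopreserved, then rested in serum-free IMDM for 1 h. Cells were treated for 18 h in IMDM, stained with CD34-APC for 30 min, and labelled with Annexin-V–FITC/PI for 15 min at room temperature. Read by flow cytometry, normalized to vehicle, done in triplicate.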

[31] = Cmax in mouse at 100 mg/kg, iv; format: ADME, organism-based; set-up: dose 100 mg/kg, route intravenous; details: in vivo
Procedure, shortened: as §2

Compound: C=C1C(=O)O[C@@H]2C=C(CCC(C)=O)[C@@H](C)CC[C@@H]12
- viability at 10 µM [1]: 72%
- IC50 (HL-60): > 50 µM
- Activity [2]: 81.5%
- IC50 [3]: > 50 µM
- Activity [4]: 70.9%
- viability at 5 µM [5]: 83.2%

Compound: C=C1C(=O)O[C@@H]2[C@H]3C(C)=CC[C@@]34O[C@@]4(C)CC[C@@H]12 [ARGLABIN]
- viability at 10 µM [1]: 20%
- fold change (FC) [6]: 1.8
- fold change (FC) [7]: 1.9
- Activity [4]: 10.7%

Compound: C/C1=C\CC[C@@]2(C)O[C@@H]2[C@H]2OC(=O)[C@@H](Cn3cc(CCCCO)nn3)[C@@H]2CC1
- Drug degradation [8]: Not Active
- IC50 (HL-60): > 50 µM
- IC50 [3]: > 100 µM

Compound: C=C1CC[C@@H]2[C@](C)(CO)[C@H](O)CC[C@@]2(C)[C@@H]1C/C=C1/C(=O)OC[C@H]1O [ANDROGRAPHOLIDE]
- IC50 (HL-60): 27 µM
- IC50 [3]: 23.3 µM

Compound: CCCCC/C=C/C=C/C(=O)N1CCCC1 [SARMENTINE]
- IC50 (HL-60): > 50 µM
- IC50 [3]: > 50 µM

Compound: C/C1=C\CC[C@@]2(C)O[C@@H]2[C@H]2OC(=O)[C@@H](Cn3cc(-c4ccccc4)nn3)[C@@H]2CC1
- Drug degradation [8]: Not Active
- IC50 (HL-60): > 50 µM
- IC50 [3]: > 100 µM

Compound: C=C1CC(=O)OC1=O [ITACONIC ANHYDRIDE]
- IC50 (HL-60): > 50 µM
- IC50 [3]: > 50 µM

Compound: C=C1C(=O)O[C@H]2[C@H]1CCC(C)=C1CC[C@@](C)(O)[C@@H]12 [MICHELIOLIDE]
- viability at 10 µM [1]: 8.4%
- MRT last [9]: 1.49 h
- Activity [10]: 69.4%
- fold change (FC) [6]: 3.2
- CFU [11]: 4.5
- AUC(0-t) [12]: 6630 ng·h/mL
- half-life [13]: 12.7 h
- Activity [14]: 0.127%
- Vd [15]: 533 L/kg
- AUC(0-t) [16]: 5490 ng·h/mL
- Vd (Mus musculus): 265.27 L/kg
- clearance [17]: 288 mL/min/kg
- CL/F [18]: 376 mL/min/kg
- fold change (FC) [7]: 5.3
- AUC(0-inf) [19]: 5850 ng·h/mL
- Activity (Homo sapiens): Active
- MRT last [20]: 7.59 h
- MRT inf [21]: 6.34 h
- CFU [22]: 0
- Tmax [23]: 0.36 h
- Activity [24]: 24.2%
- IC50 (HL-60): 5.5 µM
- half-life [25]: 7.92 h
- viability at 10 µM [26]: 1.42%
- AUC(0-inf) [27]: 6720 ng·h/mL
- Activity [2]: 4.2%
- MRT inf [28]: 8.28 h
- IC50 [3]: 6.2 µM
- Activity [4]: 2.3%
- Cmax [29]: 2610 ng/mL
- viability at 5 µM [5]: 11.7%
- Activity [30]: Non-toxic
- Cmax [31]: 10700 ng/mL

Compound: C/C1=C\CC[C@@]2(C)O[C@@H]2[C@H]2OC(=O)[C@@H](Cn3cc(-c4cccc(N)c4)nn3)[C@@H]2CC1
- Drug degradation [8]: Not Active
- IC50 (HL-60): > 50 µM
- IC50 [3]: > 100 µM

Compound: C=C1CCOC1=O [TULIPALINE A]
- IC50 (HL-60): 35 µM
- IC50 [3]: 28.8 µM

Compound: C=C1C(=O)O[C@@H]2/C=C(\C)CC/C=C(\C)CC[C@@H]12 [COSTUNOLIDE]
- viability at 10 µM [1]: 13.4%
- IC50 (HL-60): 7.7 µM
- Activity [2]: 18.8%
- IC50 [3]: 5.8 µM
- Activity [4]: 7.5%
- viability at 5 µM [5]: 25.8%
